Assay results as given in ChEMBL document CHEMBL1142304, “Synthesis and biological activity of phosphonate analogues and geometric isomers of the highly potent phosphoantigen (E)-1-hydroxy-2-methylbut-2-enyl 4-diphosphate” (J Med Chem, 2008).
pEC50: −log10 of the molar value. Values belong to the compound of their own block, whether it stands above or below them. The source made the active and inactive calls. The rule behind the calls is not given here.

Columns and labels:
[1] = Agonist activity at human Vgamma9Vdelta2 receptor expressed in T cells assessed as stimulation of TNFalpha release by ELISA; assay type: functional, cell-based; conditions: T-cell
T-cell [2] = assay: Effect on proliferation of human T cell expressing Vgamma9Vdelta2 receptor in cynomolgus monkey co-treated with IL2 assessed as circulating T cells in blood at 0.02 mg/kg, iv; assay type: functional, organism-based; parameters: dose 0.02 mg/kg
Procedure, shortened: (§1)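 Cynomolgus monkeys were dosed i.v. in Ringer lactate, either as a 30 min infusion (50 mL) or as a bolus depending on the series, with IL-2 0.6 M IU s.c. daily for 5 days. Blood was sampled predose and on days 4, 5, 7, 11 and 14. Circulating γδ-cells were counted by flow cytometry (Vγ9/CD3/CD69 staining, counting beads).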

T-cell [3] = assay: Effect on proliferation of human T cell expressing Vgamma9Vdelta2 receptor in cynomolgus monkey co-treated with IL2 assessed as circulating T cells in blood at 5 mg/kg, iv; assay type: functional, organism-based; parameters: dose 5 mg/kg
Procedure, shortened: (§2)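 Purpose-bred cynomolgus monkeys (7 male, 7 female, 1.8–3.5 kg) got an i.v. bolus in Ringer lactate, with IL-2 0.6 M IU s.c. daily for 5 days. Blood was taken predose and on days 4, 5, 7, 11 and 14. Whole-blood flow cytometry used anti-Vγ9, CD3 and CD69 staining, red-cell lysis and counting fluorospheres for absolute counts.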

T-cell [4] = assay: Effect on proliferation of human T cell expressing Vgamma9Vdelta2 receptor in cynomolgus monkey co-treated with IL2 assessed as circulating T cells in blood at 10 mg/kg, iv; assay type: functional, organism-based; parameters: dose 10 mg/kg; procedure, shortened: as §2
[5] = Effect on proliferation of human T cell expressing Vgamma9Vdelta2 receptor in cynomolgus monkey co-treated with IL2 assessed as circulating T cells in blood at 2.5 mg/kg, iv; assay type: functional; procedure, shortened: as §1
Rattus norvegicus = assay: Drug level in iv dosed rat assessed as recovered compound after 7 days; assay type: ADME, organism-based; conditions: in vivo, 168 h
[6] = Drug level in iv dosed rat assessed as excreted compound in urine; assay type: ADME, organism-based; conditions: read-out: Drug uptake
[7] = Chemical stability at 4 degC after 7 days; assay type: physicochemical; conditions: 168 h
Procedure, shortened: (§3)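 Pyrophosphate analogue tested as 0.3 mM solution and pyrophosphonate analogue as 0.5 mM solution under the stated temperature, 0.1 N HCl or H2O2 stress. Degradation was measured by ionic chromatography with conductometric detection and estimated as % of relative area.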

[8] = Chemical stability assessed as degradation at 25 degC after 7 days; assay type: physicochemical; conditions: 168 h; procedure, shortened: as §3
[9] = Chemical stability assessed as degradation at 60 degC after 24 hrs; assay type: physicochemical; conditions: read-out: Activity; procedure, shortened: as §3
[10] = Chemical stability assessed as degradation in 3% H2O2 at 60 degC after 2 hrs; assay type: physicochemical; conditions: read-out: Activity; procedure, shortened: as §3

SMILES: C/C(=C/COP(=O)(O)OP(=O)(O)O)CO
pEC50 [1]: 6.60

SMILES: C/C(=C/CO)CCP(=O)(O)O
pEC50 [1]: < 4.00

SMILES: C/C(=C/CO)CCP(=O)(O)OP(=O)(O)O
pEC50 [1]: < 4.00

Further lines, with some results ahead:

pEC50 [1]: < 4.00
SMILES: C/C(=C/CO)COP(=O)(O)OP(=O)(O)O

pEC50 [1]: 9.41 | Drug uptake (Rattus norvegicus): 80% | dose excreted [6]: 50% | Stability [7]: Stable | degradation [8]: 5% | degraded at 24 h [9]: 14% | degraded at 2 h [10]: 4%
SMILES: C/C(=C\COP(=O)(O)OP(=O)(O)O)CO
Activity (T-cell [2]): Active | Activity (T-cell [3]): Active | Activity (T-cell [4]): Active | Activity [5]: 40%

pEC50 [1]: 7.62
SMILES: CC(O)(CBr)CCOP(=O)(O)OP(=O)(O)O (configuration not stated) [BROMOHYDRIN PYROPHOSPHATE]

pEC50 [1]: 7.03
SMILES: C/C(=C\CO)COP(=O)(O)OP(=O)(O)O
